{"data": "Measurements collected from several papers", "target": "Carbonic anhydrase 2 (CA2, Homo sapiens, UniProt P00918)", "read-out": "enzyme activity", "action": "inhibitor", "note": "Compare with care: the assays were run in different laboratories."}
{"Structure (SMILES)": "Cc1cccc(CC(=O)Nc2nnc(S(N)(=O)=O)s2)c1", "method": "stopped-flow", "measurement": "Ki", "value": "36.8 nM"}
{"Structure (SMILES)": "Cn1cnc([N+](=O)[O-])c1Sc1ncnc2nc[nH]c12", "method": "absorbance", "pH": "pH 7.4", "measurement": "IC50", "value": "20600 nM"}
{"Structure (SMILES)": "NS(=O)(=O)c1cnc(NC(=O)CCc2ccccc2)s1", "method": "stopped-flow", "measurement": "Ki", "value": "98.7 nM"}
{"Structure (SMILES)": "Cc1cncc(CN2CCC(=C3c4ccc(Cl)cc4CCc4cccnc43)CC2)c1", "method": "absorbance", "pH": "pH 7.4", "measurement": "IC50", "value": "14600 nM"}
{"Structure (SMILES)": "OC1CCN(c2ccc(/C=N/NC(=S)NCc3ccc(Cl)cc3)cc2)CC1", "method": "absorbance", "measurement": "IC50", "value": "374 nM"}
{"Structure (SMILES)": "Cc1ccccc1C(=O)Nc1nnc(S(N)(=O)=O)s1", "method": "stopped-flow", "measurement": "Ki", "value": "25.6 nM"}
{"Structure (SMILES)": "Cc1ccc(CNC(=S)N/N=C/c2ccc(N3CCC(O)CC3)cc2)cc1", "method": "absorbance", "measurement": "IC50", "value": "698 nM"}
{"Structure (SMILES)": "O=c1[nH]c(=O)n([C@H]2C[C@H](O)[C@@H](CO)O2)cc1/C=C/Br", "method": "absorbance", "pH": "pH 7.4", "measurement": "IC50", "value": "11800 nM"}
{"Structure (SMILES)": "OC1CCN(c2ccc(/C=N/NC(=S)NCc3ccccc3)cc2)CC1", "method": "absorbance", "measurement": "IC50", "value": "504 nM"}
{"Structure (SMILES)": "O=C(O)COCCN1CCN(C(c2ccccc2)c2ccc(Cl)cc2)CC1 (stereo not drawn)", "method": "absorbance", "pH": "pH 7.4", "measurement": "IC50", "value": "15200 nM"}
{"Structure (SMILES)": "O=C(O)c1ccc(Nc2nc(-c3cc4cc(Br)ccc4oc3=O)cs2)cc1", "method": "absorbance", "measurement": "IC50", "value": "1290 nM"}
{"Structure (SMILES)": "OC1CCN(c2ccc(/C=N/NC(=S)Nc3ccc(Br)cc3)cc2)CC1", "method": "absorbance", "measurement": "IC50", "value": "332 nM"}
{"Structure (SMILES)": "OC(Cn1cncn1)(Cn1cncn1)c1ccc(F)cc1F", "method": "absorbance", "pH": "pH 7.4", "measurement": "IC50", "value": "12500 nM"}
{"Structure (SMILES)": "OC1CCN(c2ccc(/C=N/NC(=S)Nc3ccc(F)cc3)cc2)CC1", "method": "absorbance", "measurement": "IC50", "value": "255 nM"}
{"Structure (SMILES)": "NS(=O)(=O)c1nnc(NC(=O)CCc2ccc(F)cc2)s1", "method": "stopped-flow", "measurement": "Ki", "value": "3.6 nM"}
